Screening results from PubChem.
NadD inh: NadD (S. aureus) enzyme inhibition. inhibition, % at 20 µM. actives 0.78% (n = 360,000). purified NadD enzyme, colorimetric absorbance read-out; in the data active means inhibition above about 26%
Scp-1 inhibitor: inhibitors of human Scp-1 phosphatase; Q9GZU7; Recombinant Scp1, phosphopeptide, malachite green phosphate absorbance; inhibition, % at 20 µM; actives 0.88% (n = 340,000);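 active means inhibition above about 50% at 20 µM, limit read from the data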;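 further: plate controls were DMSO wells with enzyme for no effect and wells lacking enzyme for full effect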
Target sequence (Q9GZU7 76-261 limits assumed): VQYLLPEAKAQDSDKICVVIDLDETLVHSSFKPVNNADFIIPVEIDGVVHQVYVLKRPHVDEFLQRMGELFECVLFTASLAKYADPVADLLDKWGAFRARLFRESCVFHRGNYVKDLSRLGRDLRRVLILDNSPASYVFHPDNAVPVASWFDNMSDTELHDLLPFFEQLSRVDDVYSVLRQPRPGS
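assay system = SCP-1 phosphatase catalytic domain, residues 76-261 | buffer or medium = 50 mM Tris acetate pH 5.5, 0.005% Tween-20, 10 mM MgCl2 | incubation = enzyme reaction 45 min at room temperature, colour 5 min, stabilisation 30 min | signal = Phosphate-binding colour reagent, absorbance read at 630 nm | measure = % inhibition at 20 µM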
LMPTP inh: blocks human LMPTP phosphatase | actives 0.22% (n = 360,000) | recombinant LMPTP-A, OMFP fluorogenic substrate, fluorescence intensity | AID 651560 | inhibition, % at 20 µM;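 active means compounds that cut the enzyme signal by at least half of the control window in the single-dose screen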;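 further: plate controls were DMSO wells with enzyme plus substrate for no effect and substrate without enzyme for full effect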
Target sequence (P24666 whole entry, looked up): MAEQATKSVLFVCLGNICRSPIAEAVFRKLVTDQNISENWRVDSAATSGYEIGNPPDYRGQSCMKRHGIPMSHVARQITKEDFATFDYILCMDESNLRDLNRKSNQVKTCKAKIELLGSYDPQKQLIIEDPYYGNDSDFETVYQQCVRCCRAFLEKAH
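Buffer or medium: Bis-Tris pH 6.0, DTT, detergent; Assay system: LMPTP-A enzyme; Quantity: 0.625 nM enzyme; Detection: endpoint fluorescence intensity; Times: 50 min dark incubation at room temperature; Controls: substrate-only low control, DMSO enzyme-plus-substrate high control; Doses: single 20 µM dose; Read-out: percent inhibition versus substrate-only and uninhibited controls; Reagent: 400 µM OMFP.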
DNMT1 block: DNMT1 (human) enzyme inhibition; actives 0.83% (n = 360,000); DNMT1 molecular beacon, Hinp1I cleavage, fluorescence; P26358; AID 588458; inhibition (reported as % activation of signal), % at 10 µM; in the data active means inhibition above about 50%
STEP inh: blocks human striatal-enriched tyrosine phosphatase. inhibition, % at 20 µM. actives 0.25% (n = 360,000). P54829. recombinant STEP, OMFP fluorogenic substrate, fluorescence;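 active means inhibition at 20 µM, scaled per plate between control wells, above about 37%, limit read from the data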;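 further: 0% = DMSO with enzyme and substrate and 100% = substrate only without enzyme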
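System: STEP (striatal-enriched tyrosine phosphatase) enzyme, cell-free; medium: Bis-Tris pH 6.0 buffer with DTT, detergent; dosing: 20 µM, 1% DMSO; times: reaction 20 min, ambient temperature; detection: fluorescence, 480/540 nm; read-out basis: normalized % inhibition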
SUMO1 PPI mod: alters human SUMO1 binding to SIM partners; P63165; SUMO1 binding to a labelled peptide, TR-FRET, 1 h; inhibition, % at 20 µM; actives 0.33% (n = 360,000); AID 602429; in the data active means inhibition above about 37%
Target sequence (P63165 whole entry, looked up): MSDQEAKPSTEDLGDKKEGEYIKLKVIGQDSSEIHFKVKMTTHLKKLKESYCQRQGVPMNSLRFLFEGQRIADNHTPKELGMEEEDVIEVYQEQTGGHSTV
NadD inh conf: NadD (S. aureus) inhibition, single concentration confirmation; shares compounds with NadD inh; purified S. aureus NadD, colorimetric enzyme assay; inhibition, % at 20 µM; actives 13% (n = 2,000); AID 624309; in the data active means inhibition mostly above about 42%, no sharp cut-off; inactive means mostly below about 42%
Numbers without * were called inactive. This is a sample that favours compounds with a hit; in the whole collection about 2.4% have one here.

Results for COc1cccc(=O)c2c(C)n(-c3cc(C)cc(C)c3)c(C)c12 ?
NadD inh: 35*; Scp-1 inhibitor: -4; LMPTP inh: 1; DNMT1 block: 41; STEP inh: 1; SUMO1 PPI mod: 1; NadD inh conf: 43

How did O=C(O)c1cccc(NC(=S)N/N=C/c2ccccc2OCc2ccc(Br)cc2)c1 do in these assays?
NadD inh: 45*; Scp-1 inhibitor: 2; LMPTP inh: 4; DNMT1 block: -4; STEP inh: 0; SUMO1 PPI mod: 12; NadD inh conf: 64*

What do the screens show for `CN1C(=O)/C(=C/c2ccccc2OCc2ccc(C(=O)O)cc2)NC1=S`?
NadD inh: -2; Scp-1 inhibitor: -2; LMPTP inh: 1; DNMT1 block: -2; STEP inh: 2; SUMO1 PPI mod: -8

What do the screens show for `Cc1cc2nc(-c3ccc(SCC(=O)N4CCc5ccccc54)nc3)[nH]c2cc1C`?
NadD inh: 33*; Scp-1 inhibitor: 6; LMPTP inh: 0; DNMT1 block: 39; STEP inh: 0; SUMO1 PPI mod: 6; NadD inh conf: 4

Results for O=C(O)CCNc1nc(-c2ccccc2)nc2ccccc12 ?
NadD inh: 2; Scp-1 inhibitor: -10; LMPTP inh: 21; DNMT1 block: 3; STEP inh: -3; SUMO1 PPI mod: 9

What do the screens show for `C/C(=N\Nc1nnc(-c2ccccc2)c(-c2ccccc2)n1)c1cccc([N+](=O)[O-])c1`?
NadD inh: 33*; Scp-1 inhibitor: 5; LMPTP inh: 4; DNMT1 block: 18; STEP inh: -2; SUMO1 PPI mod: -7; NadD inh conf: 3

Results for O=c1cc(/N=C/c2coc3c(ccc4ccccc43)c2=O)[nH]c(=S)[nH]1 ?
NadD inh: 65*; Scp-1 inhibitor: -4; LMPTP inh: -1; DNMT1 block: -5; STEP inh: 2; SUMO1 PPI mod: 13; NadD inh conf: 2

What do the screens show for `COc1cccc(-n2c(SCC(=O)Nc3sc4c(c3C(N)=O)CCC4)nc3ccccc3c2=O)c1`?
NadD inh: 32*; Scp-1 inhibitor: -5; LMPTP inh: 2; DNMT1 block: -6; STEP inh: 3; SUMO1 PPI mod: 4; NadD inh conf: -14

What do the screens show for `COc1ccc(-c2nnc(SCC(=O)Nc3sc4c(c3C#N)CCCC4)n2-c2ccccc2)cc1`?
NadD inh: 41*; Scp-1 inhibitor: -8; LMPTP inh: 1; DNMT1 block: 45; STEP inh: 2; SUMO1 PPI mod: 3; NadD inh conf: 5

What do the screens show for `Nc1c(C(=O)O)sc2nc(-c3ccccc3)cc(-c3ccc(F)cc3)c12`?
NadD inh: 35*; Scp-1 inhibitor: -3; LMPTP inh: 0; DNMT1 block: -3; STEP inh: -2; SUMO1 PPI mod: -9; NadD inh conf: 26

What do the screens show for `O=C(COC(=O)CNC(=O)c1ccccc1F)Nc1ccc2[nH]c(=O)[nH]c2c1`?
NadD inh: -6; Scp-1 inhibitor: -4; LMPTP inh: 1; DNMT1 block: 2; STEP inh: -2; SUMO1 PPI mod: 26

How did COc1ccc(Cc2nnc(SC(C)C(=O)Nc3ccc(F)cc3Cl)o2)cc1 (stereo unspecified) do in these assays?
NadD inh: -2; Scp-1 inhibitor: -1; LMPTP inh: 1; DNMT1 block: 1; STEP inh: -1; SUMO1 PPI mod: 3

How did COc1ccccc1NS(=O)(=O)c1cc(NC(C)=O)ccc1N1CCCCC1 do in these assays?
NadD inh: 2; Scp-1 inhibitor: 2; LMPTP inh: 2; DNMT1 block: 6; STEP inh: 3; SUMO1 PPI mod: 0

How did CC(C)OC(=O)CSc1nc(-c2ccc(F)cc2)nc2ccc(F)cc12 do in these assays?
NadD inh: 5; Scp-1 inhibitor: -7; LMPTP inh: 0; DNMT1 block: 4; STEP inh: -8; SUMO1 PPI mod: 1

How did Cc1ccc(-n2c(O)c(/C=N/Nc3ccc(S(=O)(=O)N4CCOCC4)cc3[N+](=O)[O-])c3ccccc3c2=O)c(C)c1 do in these assays?
NadD inh: 43*; Scp-1 inhibitor: -2; LMPTP inh: 6; DNMT1 block: 30; STEP inh: 2; SUMO1 PPI mod: 11; NadD inh conf: 26

Results for Clc1cccc(Cc2c(-c3cccc(Br)c3)nc3ccc(Br)cn23)c1 ?
NadD inh: 30*; LMPTP inh: 1; DNMT1 block: 16; STEP inh: -4; SUMO1 PPI mod: -2; NadD inh conf: 44

Results for Cc1ccc(NC(=O)CN2C(=O)N/C(=C\c3ccco3)C2=O)cc1 ?
NadD inh: 3; Scp-1 inhibitor: -7; LMPTP inh: -1; DNMT1 block: -3; STEP inh: -1; SUMO1 PPI mod: -20

What do the screens show for `CC1Cc2ccccc2N1Cc1cc(=O)n2ccsc2n1` (stereo unspecified)?
NadD inh: 28*; Scp-1 inhibitor: -10; LMPTP inh: 9; DNMT1 block: -13; STEP inh: -2; SUMO1 PPI mod: -1; NadD inh conf: 11

How did CCCCn1c(N)c(N(CC(C)C)C(=O)CCNC(=O)c2ccc(Br)cc2)c(=O)[nH]c1=O do in these assays?
NadD inh: -3; Scp-1 inhibitor: -7; LMPTP inh: -2; DNMT1 block: 0; STEP inh: 2; SUMO1 PPI mod: 9

Results for Cc1ccc(-c2cc(C(=O)Nc3sc4c(c3C(=O)NCc3ccco3)CCC4)[nH]n2)c(O)c1 ?
NadD inh: 36*; Scp-1 inhibitor: -4; LMPTP inh: 11; DNMT1 block: -10; STEP inh: 2; SUMO1 PPI mod: 7; NadD inh conf: 0

What do the screens show for `CCN(CC)CCN1C(=O)c2oc3ccccc3c(=O)c2C1c1cccc(Br)c1` (stereo unspecified)?
NadD inh: 1; Scp-1 inhibitor: -7; LMPTP inh: -2; DNMT1 block: -2; STEP inh: 3; SUMO1 PPI mod: -1

What do the screens show for `CC1Cc2ccccc2N1C(=O)CSc1nc2cc3c(cc2cc1C#N)OCO3` (stereo unspecified)?
NadD inh: 35*; Scp-1 inhibitor: -10; LMPTP inh: 2; DNMT1 block: 2; STEP inh: 4; SUMO1 PPI mod: -9; NadD inh conf: 3

Results for O=C1NC[C@H](Cc2ccccc2)N(C[C@@H]2CCCN2C[C@H](Cc2ccc(O)cc2)N2C[C@H](Cc3ccccc3)N(CC3CCCCCC3)C(=O)C2=O)C1=O ?
NadD inh: 39*; LMPTP inh: 8; SUMO1 PPI mod: 2; NadD inh conf: 48*
